{"source": "ChEMBL document CHEMBL4382192", "about": "“Discovery of a potent dual ALK and EGFR T790M inhibitor” (Eur J Med Chem, 2017)", "key": {"[1]": {"target": "Protein kinase C delta type (Homo sapiens) (UniProt Q05655)", "assay": "Binding affinity to wild-type human partial length PRKCD (Q328 to D676 residues) expressed in bacterial expression system assessed as residual binding level at 1 uM by Kinomescan method relative to control"}, "[2]": {"target": "Mitogen-activated protein kinase kinase kinase 20 (Homo sapiens) (UniProt Q9NYL2)", "assay": "Binding affinity to wild-type human partial length ZAK (M1 to L331 residues) expressed in bacterial expression system assessed as residual binding level at 1 uM by Kinomescan method relative to control"}, "[3]": {"target": "Cyclin-dependent kinase 8 (Homo sapiens) (UniProt P49336)", "assay": "Binding affinity to wild-type human partial length CDK8 (M1 to T360 residues) expressed in bacterial expression system assessed as residual binding level at 1 uM by Kinomescan method relative to control"}, "[4]": {"target": "Mitogen-activated protein kinase 8 (Homo sapiens) (UniProt P45983)", "assay": "Binding affinity to wild-type human full length JNK1 (M1 to Q384 residues) expressed in mammalian expression system assessed as residual binding level at 1 uM by Kinomescan method relative to control", "method_in_brief": "(§1)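 Single-point kinome-wide KINOMEscan binding panel, test compound at 1 μM, run by the provider's standard protocol.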"}, "[5]": {"target": "Serine/threonine-protein kinase Nek6 (Homo sapiens) (UniProt Q9HC98)", "assay": "Binding affinity to wild-type human full length NEK6 (M8 to T313 residues) expressed in bacterial expression system assessed as residual binding level at 1 uM by Kinomescan method relative to control", "method_in_brief": "as §1"}, "[6]": {"assay": "Inhibition of EGFR/ALK L1152R mutant in human DFCI076 cells assessed as reduction in cell viability after 72 hrs by MTS assay", "format": "cell-based"}, "[7]": {"target": "Serine/threonine-protein kinase SIK1 (Homo sapiens) (UniProt P57059)", "sequence (P57059 whole entry, the tested form may be a part)": "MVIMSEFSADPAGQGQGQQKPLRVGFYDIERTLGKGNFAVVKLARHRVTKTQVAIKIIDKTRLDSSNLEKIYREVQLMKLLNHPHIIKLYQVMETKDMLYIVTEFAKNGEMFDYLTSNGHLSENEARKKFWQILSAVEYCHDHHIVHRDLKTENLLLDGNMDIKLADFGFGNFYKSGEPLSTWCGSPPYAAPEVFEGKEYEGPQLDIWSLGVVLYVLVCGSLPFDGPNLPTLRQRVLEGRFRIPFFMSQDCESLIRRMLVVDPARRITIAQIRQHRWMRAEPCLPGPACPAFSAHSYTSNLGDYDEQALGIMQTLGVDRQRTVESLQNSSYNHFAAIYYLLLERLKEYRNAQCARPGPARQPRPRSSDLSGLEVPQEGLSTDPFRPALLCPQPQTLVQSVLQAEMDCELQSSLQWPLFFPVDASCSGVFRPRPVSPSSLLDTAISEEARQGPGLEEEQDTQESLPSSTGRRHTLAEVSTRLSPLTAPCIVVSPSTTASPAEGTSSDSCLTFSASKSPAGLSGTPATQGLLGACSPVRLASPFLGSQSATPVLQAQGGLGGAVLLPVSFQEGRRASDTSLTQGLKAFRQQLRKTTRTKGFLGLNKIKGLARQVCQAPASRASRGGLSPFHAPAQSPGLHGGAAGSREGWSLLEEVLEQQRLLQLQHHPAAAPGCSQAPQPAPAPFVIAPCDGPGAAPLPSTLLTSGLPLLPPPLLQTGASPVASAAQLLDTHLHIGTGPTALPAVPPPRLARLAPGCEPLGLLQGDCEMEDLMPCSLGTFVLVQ", "assay": "Binding affinity to wild-type human partial length SIK (M1 to Y304 residues) expressed in bacterial expression system assessed as residual binding level at 1 uM by Kinomescan method relative to control"}, "[8]": {"target": "Aurora kinase C (Homo sapiens) (UniProt Q9UQB9)", "assay": "Binding affinity to wild-type human full length AURKC (M1 to S275 residues) expressed in bacterial expression system assessed as residual binding level at 1 uM by Kinomescan method relative to control"}, "[9]": {"target": "Maternal embryonic leucine zipper kinase (Homo sapiens) (UniProt Q14680)", "assay": "Binding affinity to wild-type human full length MELK (M1 to V651 residues) expressed in bacterial expression system assessed as residual binding level at 1 uM by Kinomescan method relative to control", "method_in_brief": "as §1"}, "[10]": {"target": "ALK tyrosine kinase receptor (Homo sapiens, UniProt Q9UM73)", "sequence (Q9UM73 19-1620 limits assumed)": "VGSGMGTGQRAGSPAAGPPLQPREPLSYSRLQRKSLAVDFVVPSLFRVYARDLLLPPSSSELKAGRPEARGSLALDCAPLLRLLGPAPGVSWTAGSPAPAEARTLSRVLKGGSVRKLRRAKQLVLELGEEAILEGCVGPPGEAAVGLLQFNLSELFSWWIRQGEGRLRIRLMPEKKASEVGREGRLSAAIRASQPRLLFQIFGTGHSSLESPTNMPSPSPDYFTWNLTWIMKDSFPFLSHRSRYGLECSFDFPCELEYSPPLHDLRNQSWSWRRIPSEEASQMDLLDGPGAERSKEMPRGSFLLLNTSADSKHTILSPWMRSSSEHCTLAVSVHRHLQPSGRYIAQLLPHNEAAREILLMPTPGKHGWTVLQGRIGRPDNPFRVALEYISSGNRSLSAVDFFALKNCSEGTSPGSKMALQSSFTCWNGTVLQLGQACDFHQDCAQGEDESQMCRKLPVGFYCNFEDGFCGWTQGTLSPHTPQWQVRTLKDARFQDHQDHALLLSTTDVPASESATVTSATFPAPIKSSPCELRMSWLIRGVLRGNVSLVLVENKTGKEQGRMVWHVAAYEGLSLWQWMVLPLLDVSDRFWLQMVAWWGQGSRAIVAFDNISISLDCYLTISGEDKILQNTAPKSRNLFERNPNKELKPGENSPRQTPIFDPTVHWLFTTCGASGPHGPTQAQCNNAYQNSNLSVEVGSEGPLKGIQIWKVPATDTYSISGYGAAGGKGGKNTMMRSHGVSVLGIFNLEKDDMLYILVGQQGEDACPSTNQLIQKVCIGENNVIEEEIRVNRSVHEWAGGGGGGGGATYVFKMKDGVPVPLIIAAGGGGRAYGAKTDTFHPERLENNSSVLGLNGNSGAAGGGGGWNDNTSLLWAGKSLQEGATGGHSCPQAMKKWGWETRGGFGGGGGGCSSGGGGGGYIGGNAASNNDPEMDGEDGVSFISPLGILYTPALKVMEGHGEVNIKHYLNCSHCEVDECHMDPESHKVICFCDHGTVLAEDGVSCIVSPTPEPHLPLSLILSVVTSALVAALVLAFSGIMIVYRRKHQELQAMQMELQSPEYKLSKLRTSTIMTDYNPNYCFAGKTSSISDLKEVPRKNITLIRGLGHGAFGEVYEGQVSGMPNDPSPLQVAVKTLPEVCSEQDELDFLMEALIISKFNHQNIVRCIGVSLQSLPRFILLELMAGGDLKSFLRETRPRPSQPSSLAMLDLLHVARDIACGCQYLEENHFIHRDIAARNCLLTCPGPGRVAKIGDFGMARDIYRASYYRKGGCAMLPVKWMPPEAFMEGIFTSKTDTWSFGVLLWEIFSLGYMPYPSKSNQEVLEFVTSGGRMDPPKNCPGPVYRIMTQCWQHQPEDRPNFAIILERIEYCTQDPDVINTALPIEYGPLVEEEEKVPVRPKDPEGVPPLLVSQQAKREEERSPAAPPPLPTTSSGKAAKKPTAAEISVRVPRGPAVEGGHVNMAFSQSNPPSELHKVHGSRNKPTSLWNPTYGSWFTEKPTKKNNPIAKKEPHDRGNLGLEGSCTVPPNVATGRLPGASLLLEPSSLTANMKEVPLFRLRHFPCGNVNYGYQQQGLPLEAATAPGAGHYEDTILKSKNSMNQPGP", "assay": "Binding affinity to wild-type human partial length ALK (I1088 to E1409 residues) expressed in mammalian expression system assessed as residual binding level at 1 uM by Kinomescan method relative to control"}, "[11]": {"target": "cGMP-dependent protein kinase 2 (Homo sapiens) (UniProt Q13237)", "sequence (Q13237 whole entry, the tested form may be a part)": "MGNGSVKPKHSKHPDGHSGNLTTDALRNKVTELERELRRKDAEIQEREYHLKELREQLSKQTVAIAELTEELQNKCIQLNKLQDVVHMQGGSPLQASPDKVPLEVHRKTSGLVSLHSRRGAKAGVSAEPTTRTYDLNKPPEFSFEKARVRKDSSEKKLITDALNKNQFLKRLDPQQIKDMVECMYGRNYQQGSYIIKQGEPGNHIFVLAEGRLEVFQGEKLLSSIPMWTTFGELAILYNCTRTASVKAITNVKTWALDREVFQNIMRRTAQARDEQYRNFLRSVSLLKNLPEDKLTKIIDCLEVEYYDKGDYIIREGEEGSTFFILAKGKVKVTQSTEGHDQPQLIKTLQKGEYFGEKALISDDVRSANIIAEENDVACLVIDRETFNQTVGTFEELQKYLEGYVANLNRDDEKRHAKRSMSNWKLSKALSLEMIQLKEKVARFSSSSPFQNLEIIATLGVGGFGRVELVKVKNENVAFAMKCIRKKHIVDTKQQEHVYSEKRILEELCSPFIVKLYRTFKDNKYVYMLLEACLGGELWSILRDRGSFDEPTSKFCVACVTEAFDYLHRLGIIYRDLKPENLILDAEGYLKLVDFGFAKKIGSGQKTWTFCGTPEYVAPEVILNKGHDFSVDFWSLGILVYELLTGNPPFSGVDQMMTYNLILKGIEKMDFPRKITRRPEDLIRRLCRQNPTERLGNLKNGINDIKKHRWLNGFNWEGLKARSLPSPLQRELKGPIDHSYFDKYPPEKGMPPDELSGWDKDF", "assay": "Binding affinity to wild-type human partial length PRKG2 (S422 to F762 residues) expressed in mammalian expression system assessed as residual binding level at 1 uM by Kinomescan method relative to control"}, "[12]": {"target": "Calcium/calmodulin-dependent protein kinase type II subunit beta (Homo sapiens) (UniProt Q13554)", "sequence (Q13554 whole entry, the tested form may be a part)": "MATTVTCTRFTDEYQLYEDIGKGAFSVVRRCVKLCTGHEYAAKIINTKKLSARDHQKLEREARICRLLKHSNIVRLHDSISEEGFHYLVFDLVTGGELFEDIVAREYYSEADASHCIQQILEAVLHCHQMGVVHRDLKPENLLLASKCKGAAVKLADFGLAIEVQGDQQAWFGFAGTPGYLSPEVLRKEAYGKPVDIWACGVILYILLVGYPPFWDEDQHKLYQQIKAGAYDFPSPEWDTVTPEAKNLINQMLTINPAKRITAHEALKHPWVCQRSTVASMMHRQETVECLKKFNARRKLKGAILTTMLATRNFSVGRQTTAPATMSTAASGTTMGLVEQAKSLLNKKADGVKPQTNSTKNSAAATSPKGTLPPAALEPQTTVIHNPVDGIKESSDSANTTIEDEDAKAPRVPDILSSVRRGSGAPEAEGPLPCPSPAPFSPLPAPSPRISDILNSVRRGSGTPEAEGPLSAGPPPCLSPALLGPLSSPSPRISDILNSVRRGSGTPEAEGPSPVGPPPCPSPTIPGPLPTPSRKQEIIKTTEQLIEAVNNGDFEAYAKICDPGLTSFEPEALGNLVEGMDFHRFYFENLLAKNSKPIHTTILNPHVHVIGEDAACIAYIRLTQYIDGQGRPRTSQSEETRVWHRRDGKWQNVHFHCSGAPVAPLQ", "assay": "Binding affinity to wild-type human partial length CAMK2B (M1 to Q380 residues) expressed in bacterial expression system assessed as residual binding level at 1 uM by Kinomescan method relative to control"}, "[13]": {"tested_on": "Receptor-type tyrosine-protein kinase FLT3 (Homo sapiens), P36888 [N841I]", "assay": "Binding affinity to human partial length FLT3 N841I mutant (V592 to Y969 residues) expressed in bacterial expression system assessed as residual binding level at 1 uM by Kinomescan method relative to control", "method_in_brief": "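Kinome-wide selectivity panel run by the KINOMEscan method, with the test compound at a single concentration of 1 μM. Wild-type and mutant kinases were profiled in the same screen.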"}, "[14]": {"tested_on": "Phosphatidylinositol 4,5-bisphosphate 3-kinase catalytic subunit alpha isoform (Homo sapiens), P42336 [I800L]", "sequence (P42336 whole entry I800L, the tested form may be a part, canonical isoform)": "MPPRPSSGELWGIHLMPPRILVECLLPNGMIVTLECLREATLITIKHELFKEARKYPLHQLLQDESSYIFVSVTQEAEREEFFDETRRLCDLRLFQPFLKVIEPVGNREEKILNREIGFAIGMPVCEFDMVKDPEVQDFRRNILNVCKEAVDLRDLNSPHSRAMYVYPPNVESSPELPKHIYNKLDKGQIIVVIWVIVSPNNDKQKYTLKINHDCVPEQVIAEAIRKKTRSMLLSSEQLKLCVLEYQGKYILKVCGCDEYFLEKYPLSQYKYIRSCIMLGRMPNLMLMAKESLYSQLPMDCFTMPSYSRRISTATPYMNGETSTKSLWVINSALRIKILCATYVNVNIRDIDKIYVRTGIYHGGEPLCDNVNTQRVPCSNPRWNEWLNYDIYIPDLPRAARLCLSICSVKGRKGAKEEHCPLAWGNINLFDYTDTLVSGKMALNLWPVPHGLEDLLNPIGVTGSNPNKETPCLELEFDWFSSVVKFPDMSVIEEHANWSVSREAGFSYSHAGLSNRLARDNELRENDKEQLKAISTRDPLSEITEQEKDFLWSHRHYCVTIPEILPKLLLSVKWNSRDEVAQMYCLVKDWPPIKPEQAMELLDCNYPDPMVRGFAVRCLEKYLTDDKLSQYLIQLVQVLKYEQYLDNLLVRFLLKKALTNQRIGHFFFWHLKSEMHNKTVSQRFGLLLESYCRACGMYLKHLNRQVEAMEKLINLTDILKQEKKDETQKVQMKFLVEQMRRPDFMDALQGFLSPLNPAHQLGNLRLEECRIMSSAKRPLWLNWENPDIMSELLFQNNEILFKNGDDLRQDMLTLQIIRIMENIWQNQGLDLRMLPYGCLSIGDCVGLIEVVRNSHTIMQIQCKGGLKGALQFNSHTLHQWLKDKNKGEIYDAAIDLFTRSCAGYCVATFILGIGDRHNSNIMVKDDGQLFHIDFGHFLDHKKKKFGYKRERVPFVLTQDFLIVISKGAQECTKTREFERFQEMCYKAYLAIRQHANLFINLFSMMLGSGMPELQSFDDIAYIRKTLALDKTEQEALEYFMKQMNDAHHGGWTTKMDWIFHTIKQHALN", "assay": "Binding affinity to human partial length PIK3CA I800L mutant (R108 to N1068 residues) expressed in mammalian expression system assessed as residual binding level at 1 uM by Kinomescan method relative to control"}}, "note": "pEC50: −log10 of the molar value.", "data": [{"molecule": "C=CC(=O)Nc1cc(Nc2ncc(Cl)c(Nc3ccccc3S(=O)(=O)C(C)C)n2)c(OC)cc1N(C)CCN(C)C", "values": [{"measurement": "Activity", "setting": "[1]", "value": 64, "unit": "%"}, {"measurement": "Activity", "setting": "[2]", "value": 86, "unit": "%"}, {"measurement": "Activity", "setting": "[3]", "value": 90, "unit": "%"}, {"measurement": "Activity", "setting": "[4]", "value": 59, "unit": "%"}, {"measurement": "Activity", "setting": "[5]", "value": 80, "unit": "%"}, {"measurement": "pEC50", "setting": "[6]", "value": 6.09}, {"measurement": "Activity", "setting": "[7]", "value": 67, "unit": "%"}, {"measurement": "Activity", "setting": "[8]", "value": 8.2, "unit": "%"}, {"measurement": "Activity", "setting": "[9]", "value": 54, "unit": "%"}, {"measurement": "Activity", "setting": "[10]", "value": 0, "unit": "%"}, {"measurement": "Activity", "setting": "[11]", "value": 79, "unit": "%"}, {"measurement": "Activity", "setting": "[12]", "value": 48, "unit": "%"}, {"measurement": "Activity", "setting": "[13]", "value": 6.8, "unit": "%"}, {"measurement": "Activity", "setting": "[14]", "value": 81, "unit": "%"}]}]}
